How the values were obtained:
PC-3 = experiment: cells; type: functional; settings: Homo sapiens, PC-3, 48 h
Histone deacetylase = experiment: Inhibition of HDAC in human HeLa cell nuclear extract after 30 mins by fluorescence microplate reader; type: protein assay
cells = type: functional, Hep 3B2; settings: Homo sapiens, Hep3B, 48 h
A549 = experiment: Growth inhibition of human A549 cells after 48 hrs by SRB assay; type: functional
Procedure, shortened: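 A549 cells were grown in RPMI 1640 with 10% FBS and 2 mM glutamine at 37 °C in 5% CO₂, then seeded in medium with 5% FBS. A 24 h TCA-fixed plate gave T₀. Cells were exposed to compound or DMSO for 48 h, fixed with 10% TCA and stained with 0.4% SRB; bound dye was solubilized in 10 mM Tris and read at 515 nm. GI₅₀ was the concentration halving net protein increase. At least three independent experiments.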

MDA-MB-231 = experiment: cells; type: functional; settings: Homo sapiens, MDA-MB-231, 48 h
[1] = target: T1, Protein deacetylase HDAC6 (Homo sapiens, UniProt Q9UBN7); experiment: Inhibition of human recombinant HDAC6 after 30 mins by fluorometric assay
T1 sequence (Q9UBN7 whole entry): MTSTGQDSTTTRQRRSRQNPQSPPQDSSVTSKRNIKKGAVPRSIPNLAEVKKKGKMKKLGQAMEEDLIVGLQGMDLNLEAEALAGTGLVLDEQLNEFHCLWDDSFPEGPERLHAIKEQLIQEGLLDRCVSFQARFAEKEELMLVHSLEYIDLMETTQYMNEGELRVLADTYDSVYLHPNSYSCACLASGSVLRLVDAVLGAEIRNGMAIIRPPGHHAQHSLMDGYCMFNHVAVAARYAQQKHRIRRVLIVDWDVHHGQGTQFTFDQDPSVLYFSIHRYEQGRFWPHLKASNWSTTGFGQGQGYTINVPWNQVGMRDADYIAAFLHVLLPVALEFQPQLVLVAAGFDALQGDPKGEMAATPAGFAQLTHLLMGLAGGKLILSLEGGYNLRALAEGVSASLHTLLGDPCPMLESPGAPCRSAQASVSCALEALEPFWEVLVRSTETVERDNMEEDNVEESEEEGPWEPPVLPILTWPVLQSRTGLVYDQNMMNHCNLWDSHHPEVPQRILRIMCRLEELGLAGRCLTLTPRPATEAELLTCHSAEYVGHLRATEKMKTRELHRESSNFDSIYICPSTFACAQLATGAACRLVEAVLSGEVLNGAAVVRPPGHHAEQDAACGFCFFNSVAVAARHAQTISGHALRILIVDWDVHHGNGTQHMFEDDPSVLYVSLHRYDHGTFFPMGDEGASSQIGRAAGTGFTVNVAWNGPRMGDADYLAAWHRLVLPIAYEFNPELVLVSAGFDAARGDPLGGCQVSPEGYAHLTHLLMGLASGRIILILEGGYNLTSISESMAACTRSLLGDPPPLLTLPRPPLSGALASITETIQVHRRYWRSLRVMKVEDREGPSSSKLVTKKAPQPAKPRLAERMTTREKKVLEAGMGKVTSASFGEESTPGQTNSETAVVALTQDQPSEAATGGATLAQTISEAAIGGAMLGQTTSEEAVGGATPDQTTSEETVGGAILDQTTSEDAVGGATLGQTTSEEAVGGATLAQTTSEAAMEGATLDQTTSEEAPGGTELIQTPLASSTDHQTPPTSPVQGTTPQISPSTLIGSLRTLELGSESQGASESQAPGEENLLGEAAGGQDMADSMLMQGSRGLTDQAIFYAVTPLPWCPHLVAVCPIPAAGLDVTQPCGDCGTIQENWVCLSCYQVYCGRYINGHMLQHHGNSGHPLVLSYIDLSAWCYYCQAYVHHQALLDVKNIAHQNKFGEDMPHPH

Histone deacetylase 1 = Histone deacetylase 1 (Homo sapiens, UniProt Q13547); experiment: Inhibition of human recombinant HDAC1 after 30 mins by fluorometric assay
Histone deacetylase 2 = Histone deacetylase 2 (Homo sapiens, UniProt Q92769); experiment: Inhibition of human recombinant HDAC2 after 30 mins by fluorometric assay
Homo sapiens = species on record: Homo sapiens; experiment: Selectivity ratio of IC50 for human HDAC1 to IC50 for human HDAC6

Chain of Histone deacetylase 1 (Q13547 whole entry): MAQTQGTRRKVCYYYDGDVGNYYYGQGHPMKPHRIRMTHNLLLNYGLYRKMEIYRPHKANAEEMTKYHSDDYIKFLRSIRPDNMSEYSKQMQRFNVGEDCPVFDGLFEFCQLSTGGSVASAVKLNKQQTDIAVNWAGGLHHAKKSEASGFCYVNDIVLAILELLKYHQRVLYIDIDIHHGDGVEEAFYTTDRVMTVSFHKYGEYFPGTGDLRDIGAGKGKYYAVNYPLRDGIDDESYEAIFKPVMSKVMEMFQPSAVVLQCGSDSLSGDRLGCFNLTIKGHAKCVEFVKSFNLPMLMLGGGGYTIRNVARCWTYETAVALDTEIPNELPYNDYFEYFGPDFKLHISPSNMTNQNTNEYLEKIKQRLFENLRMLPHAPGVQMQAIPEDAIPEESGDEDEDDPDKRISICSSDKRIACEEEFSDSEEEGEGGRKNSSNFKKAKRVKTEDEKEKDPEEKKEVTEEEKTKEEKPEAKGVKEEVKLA
Chain of Histone deacetylase 2 (Q92769 whole entry): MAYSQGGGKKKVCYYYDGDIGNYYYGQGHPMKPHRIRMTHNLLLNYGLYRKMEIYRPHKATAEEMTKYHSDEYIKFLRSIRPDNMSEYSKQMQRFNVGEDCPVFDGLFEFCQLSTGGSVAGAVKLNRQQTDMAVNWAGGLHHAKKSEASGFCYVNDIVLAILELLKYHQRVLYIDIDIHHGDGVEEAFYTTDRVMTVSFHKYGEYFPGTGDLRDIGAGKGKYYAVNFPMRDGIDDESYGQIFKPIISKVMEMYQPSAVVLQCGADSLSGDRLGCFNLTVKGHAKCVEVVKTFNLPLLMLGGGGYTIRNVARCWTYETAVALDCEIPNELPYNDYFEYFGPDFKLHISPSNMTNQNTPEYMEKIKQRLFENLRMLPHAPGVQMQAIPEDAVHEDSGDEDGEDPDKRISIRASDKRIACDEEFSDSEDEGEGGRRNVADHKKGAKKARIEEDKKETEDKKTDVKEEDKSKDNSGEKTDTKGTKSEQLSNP

| Structure (SMILES) | GI50 (PC-3) [nM] | IC50 (Histone deacetylase) [nM] | GI50 (cells) [nM] | GI50 (A549; Homo sapiens, A549, 48 h) [µM] | GI50 (MDA-MB-231) [nM] | IC50 [1] [nM] | IC50 (Histone deacetylase 1) [nM] | IC50 (Histone deacetylase 2) [nM] | GI50 (A549) [µM] | Ratio IC50 (Homo sapiens) |
| --- | --- | --- | --- | --- | --- | --- | --- | --- | --- | --- |
| O=C(/C=C/c1ccc2ccn(S(=O)(=O)c3ccccc3)c2c1)NO | 2400 | 254 | 2120 | 5.3 | 2410 | – | – | – | – | – |
| COc1ccc(S(=O)(=O)n2ccc3cc(/C=C/C(=O)NO)ccc32)cc1OC | 930 | 9.7 | 360 | 0.56 | 370 | 45.4 | 18.1 | 2.3 | – | – |
| O=C(/C=C/c1cn(S(=O)(=O)c2ccccc2)c2ccccc12)NO | 5770 | > 1000 | 8870 | 7.06 | 8140 | – | – | – | – | – |
| O=C(CCc1ccc2c(ccn2S(=O)(=O)c2ccccc2)c1)NO | 2070 | 407.5 | 2560 | 4.04 | 2210 | – | – | – | – | – |
| O=C(/C=C/c1ccc2c(ccn2C(=O)c2ccccc2)c1)NO | 2320 | 757.6 | 2400 | 5.8 | 3180 | – | – | – | – | – |
| O=C(/C=C/c1cccc2c1ccn2S(=O)(=O)c1ccccc1)NO | 3670 | 170.9 | 4320 | 6.7 | 4160 | – | – | – | – | – |
| O=C(/C=C/c1ccc2[nH]ccc2c1)NO | 4800 | > 1000 | 3650 | 9.07 | 4370 | – | – | – | – | – |
| O=C(/C=C/c1ccc2c(ccn2S(=O)(=O)c2ccc(F)cc2)c1)NO | 390 | 16.8 | 640 | 0.75 | 660 | 59.2 | 33.2 | 199 | – | – |
| O=C(CCCCCCC(=O)Nc1ccccc1)NO [VORINOSTAT] | – | – | – | – | – | – | – | – | 1.85 | – |
| O=C(/C=C/c1cccc2ccn(S(=O)(=O)c3ccccc3)c12)NO | 4750 | > 1000 | 3820 | 5.5 | 7710 | – | – | – | – | – |
| O=C(/C=C/c1ccc2c(ccn2S(=O)(=O)c2ccc([N+](=O)[O-])cc2)c1)NO | 850 | 12.6 | 560 | 1.21 | 750 | 18.3 | 69.9 | 189 | – | – |
| O=C(/C=C/c1ccc2c(ccn2Cc2ccccc2)c1)NO | 1230 | 32.1 | 860 | 2.37 | 1180 | 40.4 | 71.2 | 381 | – | – |
| COc1ccc(S(=O)(=O)n2ccc3cc(/C=C/C(=O)NO)ccc32)cc1 | 800 | 6.8 | 550 | 1.18 | 750 | 3.3 | 125 | 362 | – | 40 |
| O=C(/C=C/c1ccc2[nH]cc(S(=O)(=O)c3ccccc3)c2c1)NO | 1260 | 275.2 | 1270 | 3.33 | 1250 | – | – | – | – | – |
| O=C(/C=C/c1ccc2c(ccn2-c2ccccc2)c1)NO | 1540 | 186.5 | 1320 | 2.85 | 1730 | – | – | – | – | – |
| O=C(NO)c1ccc2c(ccn2S(=O)(=O)c2ccccc2)c1 | 7260 | > 1000 | > 10000 | > 10 | 5680 | – | – | – | – | – |
